PAD4 FP inh: inhibitors of human PAD4; recombinant PAD4, RCA probe fluorescence polarization; inhibition, % at 6.36 µM; 330,000 compounds, 0.41% hits; Q9UM07;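 active means percent inhibition above a cutoff equal to the mean of all tested compounds plus 3 SD, cut at about 15% in these data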;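 further: 0% = PAD4 with RCA probe and DMSO and 100% = probe without PAD4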
PRMT1 inh: PRMT1 (human) inhibition, primary screen | Q99873 | recombinant PRMT1, activity-based probe fluorescence polarization | inhibition, % at 2.79 µM | 370,000 compounds, 1.3% hits | AID 652257;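 active means inhibition above about 21% made by adding two undisclosed values, limit read from the data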
RBBP9 inhibitor: blocks human serine hydrolase RBBP9; O75884; inhibition, % at 7.94 µM; 220,000 compounds, 0.2% hits; recombinant RBBP9, FP-Rh probe fluorescence polarization;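 active means inhibition above the campaign mean of all tested compounds plus 3 SD, cut at about 14% in these data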;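 further: plate controls were DMSO wells with RBBP9 for no effect and wells lacking RBBP9 protein for full effect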
Target sequence (O75884 whole entry, looked up): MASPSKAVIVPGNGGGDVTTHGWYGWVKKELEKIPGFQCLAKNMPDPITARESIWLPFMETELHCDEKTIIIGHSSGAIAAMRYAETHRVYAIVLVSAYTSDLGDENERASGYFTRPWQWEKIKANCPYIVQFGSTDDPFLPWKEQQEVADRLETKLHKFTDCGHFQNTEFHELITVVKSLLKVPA
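System: RBBP9 protein / Quantity: 2.5 µM RBBP9 dispensing solution, before mixing / Also added: Serine-hydrolase probe FP-Rh, 375 nM pre-mixing / Dosing: 7.94 µM single dose, 0.794% DMSO / Timing: enzyme-compound preincubation 30 min, then probe labeling 45 min, 25 °C / Signal: FP readout at 525/598 nm / Controls: DMSO-treated enzyme wells and wells lacking RBBP9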
GSTO1 counter: blocks human GSTO1 in RBBP9 counter-screen. recombinant GSTO1, activity-based probe fluorescence polarization. inhibition, % at 5.96 µM. 300,000 compounds, 1.1% hits. P78417;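 active means inhibition above the campaign mean inhibition plus 3 SD, cut at about 35% in these data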;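 further: 0% = GSTO1-1 with DMSO and 100% = wells lacking GSTO1-1 enzyme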
Target sequence (P78417 whole entry, looked up): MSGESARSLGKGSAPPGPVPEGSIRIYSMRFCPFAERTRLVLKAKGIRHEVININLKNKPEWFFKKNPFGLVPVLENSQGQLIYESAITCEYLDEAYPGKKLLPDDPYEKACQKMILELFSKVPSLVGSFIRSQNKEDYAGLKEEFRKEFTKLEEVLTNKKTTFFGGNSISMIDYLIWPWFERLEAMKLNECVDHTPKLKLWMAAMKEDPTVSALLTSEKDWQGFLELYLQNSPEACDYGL
SIAE primary: blocks human sialic acid acetylesterase; Q9HAT2; SIAE FP-Rh probe binding, fluorescence polarization; inhibition, % at 9.66 µM; 370,000 compounds, 0.69% hits; AID 1053197;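 active means inhibition above a cutoff: mean of compounds within the control limits plus 3 SD of those, cut at about 17% in these data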;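 further: 0% = plate median of compound wells and 100% = probe without SIAE protein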
SIAE inh conf: human SIAE inhibition, confirmation; 2,300 compounds, 13% hits; SIAE FP-Rh activity-based probe, fluorescence polarization; inhibition, % at 9.66 µM; shares compounds with SIAE primary;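 active means mean inhibition of the replicates above the hit cutoff set in the primary screen, cut at about 17% in these data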;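 further: 0% = SIAE with DMSO and probe and 100% = probe without SIAE; inhibitors lower polarization as more probe stays unbound to SIAE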
* marks the source's active call; other numbers are inactive results; . = not tested or not shown. Shown are actives, neighbours in structure and some others; about 2.7% of the full set was active somewhere.

SMILES | PAD4 FP inh | PRMT1 inh | RBBP9 inhibitor | GSTO1 counter | SIAE primary | SIAE inh conf
O=S(=O)(c1ccc2nc(N3CCN(c4ccccc4)CC3)ccc2c1)N1CCCCC1 | 6 | 2 | . | 8 | -3 | .
O=C(Nc1ccc(N2CCCCC2)cc1)c1ccc([N+](=O)[O-])o1 | -10 | 1 | . | 22 | 19* | 6
Nc1c(/C=C2/C=CC(=O)C(O)=C2)c(=O)nc2sc(CC(=O)N3CCCC3)nn12 | 3 | 5 | . | 27 | 4 | .
COc1ccc(OC)c(Nc2nc(NCc3ccco3)c3ccccc3n2)c1 | -3 | -1 | . | -10 | 18* | 11
O=C(COC(=O)Cc1ccsc1)NNC(=O)c1ccccc1 | 2 | 3 | . | . | 1 | .
CCOC(=O)c1sc(Nc2nc3cc4c(cc3s2)OCO4)cc1C | -2 | 1 | -5 | -3 | 19* | 7
C/C=C/Cn1c(SCc2ccc(C)cc2)nc2c1c(=O)[nH]c(=O)n2C | -4 | 11 | 2 | -7 | -5 | .
CCOC(=O)c1ccc(N/C=C/C(=O)C(C)(C)C)cc1 | 0 | 1 | -9 | 4 | 4 | .
COc1ccc(O)c(/C=N/NC(=S)NCCc2ccccc2)c1 | -1 | -2 | . | 4 | 18* | 9
O=C1N=c2ccccc2=C1c1sc(=S)n(NC(=O)c2ccccc2)c1O | 3 | 11 | -1 | 11 | 23* | 31*
CC(=O)N1CCN(c2ccc(NCc3ccccc3)cc2)CC1 | 15 | 7 | -5 | 18 | 28* | 0
O=C(O)c1ccc2nc(C(F)(F)F)[nH]c2c1 | -1 | -1 | -8 | -2 | 0 | .
Cc1ccc(S(=O)(=O)N(C)c2ccccc2C(=O)N2CCCC2)cc1 | -4 | 0 | . | 0 | 17* | 5
Cc1ccc(-n2[nH]c(C)c(C=Nc3cc(C)ccn3)c2=O)cc1 | -9 | 2 | -9 | 10 | -4 | .
COc1ccc2oc(=O)c(C(=O)NCc3ccc(F)cc3)cc2c1 | -3 | 1 | . | 3 | 62* | 2
COCCCN1C(=O)C(=O)/C(=C(/O)c2ccc3c(c2)OCCO3)C1c1ccc(C(=O)OC)cc1 (stereo not drawn) | -4 | -2 | -1 | 8 | -5 | .
O=C(CCN1C(=O)c2ccccc2S1(=O)=O)N1CCN(c2ccccc2)CC1 | -7 | -1 | -4 | 2 | 1 | .
CCN1C(=O)/C(=C2/Sc3ccccc3N2CC)S/C1=N\c1ncn[nH]1 | -1 | -3 | 0 | -3 | 19* | -2
COc1ccc(Cl)cc1NC(=O)CC1CCCC1 | 1 | 0 | . | 0 | -3 | .
CCN(CC)CCOC(=O)c1ccc(NC(=O)C2(c3ccccc3)CCCC2)cc1 | -1 | 1 | -5 | 3 | 5 | .
CCn1c(-c2ccccc2)csc1=Nc1ccc(O)cc1 | -2 | 4 | 1 | 1 | 25* | 4
COc1cccc(NC(=S)Nc2ccc(O)cc2)c1 | -6 | 17 | 1 | 13 | 17* | 5
CCCCOc1cccc(C(=O)Nc2ccc(S(=O)(=O)Nc3cc(C)on3)cc2)c1 | -6 | -1 | . | -6 | -5 | .
CC(C)(C)c1ccc(OCC(O)CN2CCN(c3ccccn3)CC2)cc1 (stereo not drawn) | -6 | -5 | . | 6 | 4 | .
Cc1cc(OC(=O)c2cc(F)c(F)cc2Cl)nc(C)n1 | -6 | -2 | -3 | -3 | 19* | 3
SMILES | PAD4 FP inh | PRMT1 inh | RBBP9 inhibitor | GSTO1 counter | SIAE primary | SIAE inh conf
CN(CC(=O)Nc1cccc(F)c1)C(=O)c1cc(S(=O)(=O)N(C)C)ccc1N1CCCC1 | -3 | 0 | . | 2 | 15 | .
c1ccc([C@H]2CNCCN2CCc2cccc3ccccc23)cc1 | 0 | -1 | . | . | 23* | 4
O=C(c1ccc(Cn2c(=S)[nH]c3ccccc3c2=O)cc1)N1CCN(c2ccccn2)CC1 | -2 | -2 | -7 | 1 | 23* | 1
Cc1ccc(Nc2nc(N/N=C/c3c[nH]c4ccccc34)nc(N3CCOCC3)n2)cc1 | 1 | 2 | -5 | -2 | 28* | 9
CCN(CC)S(=O)(=O)c1cccc(C(=O)OC2CC(C)OC2=O)c1 (stereo not drawn) | 1 | 3 | . | 6 | 17* | -2
CCc1nnc(NC(=O)CSc2nc3c([nH]c4ccccc43)c(=O)n2CCOC)s1 | -4 | -1 | . | 5 | 18* | -1
CC(Sc1nnc(NCc2ccccc2)s1)C(=O)Nc1ccc2c(c1)C(=O)c1ccccc1C2=O (stereo not drawn) | 2 | 17 | 9 | -99 | 18* | -28
CN(C)CCNC(=O)C(c1ccccc1)c1ccccc1 | 1 | -6 | -3 | 11 | 6 | .

Source: PubChem
